We go through 13 compounds from ChEMBL document CHEMBL1125601, “Comparative molecular field analysis of some clodronic acid esters” (J Med Chem, 1991).

SMILES strings stand for the structures.

A short description of data set [1]: Partition coefficient (logP). The format is physicochemical. Conditions: octanol/water. The essentials:
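Shake-flask partition: 200 mg ester dissolved in 4 mL pH 7.4 phosphate buffer or 1-octanol (each saturated with the other), the opposite phase (4 mL) added, shaken 1 h, left overnight, then centrifuged. Both phases were assayed by capillary GC with nitrogen-phosphorus detection.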

Data set [2] in a line: Bioavailability in rat as ratio of unchanged drug excreted in the urine after p.o dosing to that following i.v. administration. The format is ADME, organism-based. Conditions: po. Put shortly: (§1)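 Sprague-Dawley male rats given clodronate esters at 100 μmol/kg orally and intravenously, three animals per dose level and route. Unchanged drug was measured by capillary GC with nitrogen-phosphorus detection. F = (cumulative oral urinary amount × iv dose)/(cumulative iv urinary amount × oral dose).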

Data set [3] is filed under the species Mus musculus. In words: In vitro inhibition of bone resorption tested in mouse calvarial resorption assay by measuring release of 45Ca from labelled bones; expressed as logit inhibition resorption. The format is functional. Put shortly:
(§2)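 Mouse calvarial pieces prelabelled with 45Ca, cultured 72 h with PTH (10 nmol/l) plus ester at 100 μmol/l. Calcium release was measured and expressed as percent of control, the control being PTH-stimulated bones without bisphosphonate.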

The species entered for data set [4] is Mus musculus. Kind of data set: In vitro inhibition of bone resorption tested in mouse calvarial resorption assay by measuring release of 45Ca from labelled bones; expressed as logit inhibition response. The format is functional. The essentials:
as §2

Data set [5] is filed under the species Rattus norvegicus. Kind of data set: Bioavailability of compound was determined from urinary excretion data in rat, expressed as log. In kind it is ADME, organism-based, Urine. Particulars: in vivo. The essentials:
as §1

Data set [6] relates to Rattus norvegicus. In words: In vivo inhibition of bone resorption tested in rat resorption assay measured at dose of 150 umol/kg after iv administration.
Data set [7] deals with Rattus norvegicus. In words: In vivo inhibition of bone resorption tested in rat resorption assay measured at dose of 150 umol/kg after iv administration, expressed as log.
The species named for data set [8] is Mus musculus. In words: In vitro inhibition of bone resorption tested in mouse calvarial resorption assay by measuring release of 45Ca from labelled bones. On the set-up: concentration or dose not given beside the values. In kind it is functional. Put shortly:
as §2

As usually defined, the logP is the decadic logarithm of the partition coefficient of the neutral form, usually between octanol and water. In general, bioavailability refers to the share of a dose that reaches the circulation, judged against a reference dose that is usually intravenous. As a reminder, the Inhibition is the share of the control response that was lost under treatment. Regarding `CCOP(=O)(O)C(Cl)(Cl)P(=O)(O)O`, the logP in data set [1] is -5.44. In addition, the bioavailability in data set [2] came to 37.9%. In the data set listed under Mus musculus [3], this compound showed an Inhibition of 15.4%. Besides, in the data set listed under Mus musculus [4], the “Logit_p(conc)” value is given as 3.26. The same compound displayed a Logit bioavailability in the data set listed under Rattus norvegicus [5] of 3.79. In the data set with Rattus norvegicus [6], the “Delta Ca” value came to 0.77 mM. The “Log 1/delta/Ca” value in the data set on Rattus norvegicus [7] worked out at 3.11.
`CCCCCCOP(=O)(O)C(Cl)(Cl)P(=O)(OCCCCCC)OCCCCCC`: the logP in data set [1] (read-out: logP) is 4.89. Further, the Inhibition in the data set filed under Mus musculus [8] was determined as 58%. Besides, the “Logit_p(conc)” value in the data set filed under Mus musculus [3] is listed as 4.31.
Take `CCCCCCOP(=O)(O)C(Cl)(Cl)P(=O)(O)OCCCCCC`: in data set [1] (read-out: logP), the logP is -0.64. The bioavailability in data set [2] came out at 31%. Further, the Inhibition in the data set listed under Mus musculus [8] stood at 20.5%. Further, the “Logit_p(conc)” value in the data set listed under Mus musculus [3] is listed as 3.41. The compound further had a Logit bioavailability in the data set listed under Rattus norvegicus [5] of 3.65. Moreover, the “Delta Ca” value with Rattus norvegicus [6] is 1.43 mM. Also, the “Log 1/delta/Ca” value in the data set with Rattus norvegicus [7] came out at 2.84.
As for `CCCCCCOP(=O)(OCCCCCC)C(Cl)(Cl)P(=O)(O)O`, in data set [1] (read-out: logP), the logP is -0.15. The bioavailability in data set [2] was determined as 7.6%. This compound displayed an Inhibition in the data set filed under Mus musculus [8] of 15.1%. In the data set listed under Mus musculus [3], the “Logit_p(conc)” value worked out at 3.25. In the data set listed under Rattus norvegicus [5], this compound showed a Logit bioavailability of 2.91. Moreover, the “Delta Ca” value in the data set on Rattus norvegicus [6] was determined as 0.93 mM. The “Log 1/delta/Ca” value in the data set with Rattus norvegicus [7] is 3.03.
On to `CCCCCCOP(=O)(O)C(Cl)(Cl)P(=O)(O)O`, for which the logP in data set [1] (read-out: logP) was -2.75. Moreover, in data set [2], the bioavailability turned out to be 17.9%. In the data set listed under Mus musculus [8], this compound showed an Inhibition of 21.1%. The “Logit_p(conc)” value in the data set filed under Mus musculus [3] was 3.42. The same compound displayed a Logit bioavailability in the data set filed under Rattus norvegicus [5] of 3.4.
Take `CC(C)OP(=O)(O)C(Cl)(Cl)P(=O)(O)OC(C)C`: in data set [1] (read-out: logP), the logP is -2.96. Further, the bioavailability in data set [2] was 1.9%. The Inhibition in the data set filed under Mus musculus [8] is reported as 8%. Further, in the data set filed under Mus musculus [3], the “Logit_p(conc)” value is listed as 2.93. The Logit bioavailability in the data set listed under Rattus norvegicus [5] was determined as 2.3. For the same compound, in the data set on Rattus norvegicus [6], the “Delta Ca” value amounted to 1.09 mM. Moreover, the “Log 1/delta/Ca” value with Rattus norvegicus [7] stood at 2.96.
Take `CCOP(=O)(O)C(Cl)(Cl)P(=O)(OCC)OCC`: in data set [1] (read-out: logP), the logP is -2.37. Besides, in data set [2], the bioavailability was 7%. The compound further gave an Inhibition in the data set filed under Mus musculus [8] of 14.7%. Moreover, the “Logit_p(conc)” value in the data set filed under Mus musculus [3] is 3.23. Further, the Logit bioavailability in the data set filed under Rattus norvegicus [5] is reported as 2.88. Further, the “Delta Ca” value in the data set on Rattus norvegicus [6] was 0.7 mM. Moreover, in the data set with Rattus norvegicus [7], the “Log 1/delta/Ca” value is listed as 3.15.
Turning to `CCOP(=O)(O)C(Cl)(Cl)P(=O)(O)OCC`, the logP in data set [1] (read-out: logP) was -3.96. In addition, the bioavailability in data set [2] is 34%. The compound further came in with an Inhibition in the data set filed under Mus musculus [8] of 12.3%. Also, the “Logit_p(conc)” value in the data set filed under Mus musculus [3] was 3.15. Moreover, in the data set filed under Rattus norvegicus [5], the Logit bioavailability amounted to 3.71. For the same compound, the “Delta Ca” value in the data set on Rattus norvegicus [6] turned out to be 1.05 mM. Also, in the data set on Rattus norvegicus [7], the “Log 1/delta/Ca” value worked out at 2.98.
For the compound `CC(C)OP(=O)(O)C(Cl)(Cl)P(=O)(OC(C)C)OC(C)C`, the logP in data set [1] (read-out: logP) is -0.95. The bioavailability in data set [2] was 1.9%. Besides, the Inhibition in the data set listed under Mus musculus [8] worked out at 7.4%. Also, the “Logit_p(conc)” value in the data set listed under Mus musculus [3] was 2.9. Moreover, the Logit bioavailability in the data set listed under Rattus norvegicus [5] was determined as 2.28. In the data set with Rattus norvegicus [6], the “Delta Ca” value stood at 1.51 mM. Besides, the “Log 1/delta/Ca” value in the data set with Rattus norvegicus [7] was 2.82.
Take `CC(C)OP(=O)(OC(C)C)C(Cl)(Cl)P(=O)(O)O`: the log partition coefficient (logP) in data set [1] (read-out: logP) is -3.56. Also, in data set [2], the bioavailability came to 13.6%. This compound registered an Inhibition in the data set listed under Mus musculus [8] of 0.8%. For the same compound, in the data set listed under Mus musculus [3], the “Logit_p(conc)” value came out at 1.3. Besides, the Logit bioavailability in the data set filed under Rattus norvegicus [5] turned out to be 3.19. Besides, the “Delta Ca” value with Rattus norvegicus [6] was 1.25 mM. Besides, the “Log 1/delta/Ca” value in the data set on Rattus norvegicus [7] is 2.9.
Turning to `CC(C)OP(=O)(O)C(Cl)(Cl)P(=O)(O)O`, the logP in data set [1] (read-out: logP) was -3.24. Moreover, the bioavailability in data set [2] was 3.6%. Besides, in the data set filed under Mus musculus [8], the Inhibition was determined as 11.8%. Moreover, the “Logit_p(conc)” value in the data set filed under Mus musculus [3] was found to be 3.12. In addition, in the data set listed under Rattus norvegicus [5], the Logit bioavailability amounted to 2.57. For the same compound, the “Delta Ca” value in the data set on Rattus norvegicus [6] turned out to be 1.27 mM. The “Log 1/delta/Ca” value with Rattus norvegicus [7] amounted to 2.9.
On to `CC(C)OP(=O)(OC(C)C)C(Cl)(Cl)P(=O)(OC(C)C)OC(C)C`, for which, in data set [1] (read-out: logP), the logP was 2.89. Also, the bioavailability in data set [2] was determined as 32.1%. In addition, the Inhibition in the data set listed under Mus musculus [8] is given as 17.5%. The “Logit_p(conc)” value in the data set listed under Mus musculus [3] is on record as 3.32. This compound also yielded a Logit bioavailability in the data set listed under Rattus norvegicus [5] of 3.67. The “Delta Ca” value in the data set on Rattus norvegicus [6] worked out at 1.54 mM. In addition, in the data set on Rattus norvegicus [7], the “Log 1/delta/Ca” value is 2.81.
`CCOP(=O)(OCC)C(Cl)(Cl)P(=O)(OCC)OCC`: the logP in data set [1] (read-out: logP) turned out to be 1.31. Moreover, in data set [2], the bioavailability came to 5%. The Inhibition in the data set filed under Mus musculus [8] is reported as 18.8%. Further, the “Logit_p(conc)” value in the data set filed under Mus musculus [3] came out at 3.36. Moreover, in the data set listed under Rattus norvegicus [5], the Logit bioavailability is 2.72. Moreover, the “Delta Ca” value with Rattus norvegicus [6] was 1.52 mM. The “Log 1/delta/Ca” value in the data set with Rattus norvegicus [7] is listed as 2.81.
